Assay [1] addresses Insulin-like growth factor 1 receptor (Homo sapiens) (UniProt P08069). Kind of assay: Inhibition of wild-type human partial length IGF1R (L972 to D1294 residues) expressed in Escherichia coli BL21 assessed as residual activity at 1000 nM after 30 mins by Kinomescan method relative to control.
Assay [2] deals with Phosphatidylinositol 3-kinase C2 domain-containing subunit gamma (Homo sapiens) (UniProt O75747). Nature of the assay: Inhibition of wild-type human partial length PIK3C2G (M1 to I1446 residues) expressed in HEK293 cells assessed as residual activity at 1000 nM after 30 mins by Kinomescan method relative to control. In kind it is cell-based.
Phosphatidylinositol 3-kinase C2 domain-containing subunit gamma (Homo sapiens), sequence (O75747 whole entry, the tested form may be a part): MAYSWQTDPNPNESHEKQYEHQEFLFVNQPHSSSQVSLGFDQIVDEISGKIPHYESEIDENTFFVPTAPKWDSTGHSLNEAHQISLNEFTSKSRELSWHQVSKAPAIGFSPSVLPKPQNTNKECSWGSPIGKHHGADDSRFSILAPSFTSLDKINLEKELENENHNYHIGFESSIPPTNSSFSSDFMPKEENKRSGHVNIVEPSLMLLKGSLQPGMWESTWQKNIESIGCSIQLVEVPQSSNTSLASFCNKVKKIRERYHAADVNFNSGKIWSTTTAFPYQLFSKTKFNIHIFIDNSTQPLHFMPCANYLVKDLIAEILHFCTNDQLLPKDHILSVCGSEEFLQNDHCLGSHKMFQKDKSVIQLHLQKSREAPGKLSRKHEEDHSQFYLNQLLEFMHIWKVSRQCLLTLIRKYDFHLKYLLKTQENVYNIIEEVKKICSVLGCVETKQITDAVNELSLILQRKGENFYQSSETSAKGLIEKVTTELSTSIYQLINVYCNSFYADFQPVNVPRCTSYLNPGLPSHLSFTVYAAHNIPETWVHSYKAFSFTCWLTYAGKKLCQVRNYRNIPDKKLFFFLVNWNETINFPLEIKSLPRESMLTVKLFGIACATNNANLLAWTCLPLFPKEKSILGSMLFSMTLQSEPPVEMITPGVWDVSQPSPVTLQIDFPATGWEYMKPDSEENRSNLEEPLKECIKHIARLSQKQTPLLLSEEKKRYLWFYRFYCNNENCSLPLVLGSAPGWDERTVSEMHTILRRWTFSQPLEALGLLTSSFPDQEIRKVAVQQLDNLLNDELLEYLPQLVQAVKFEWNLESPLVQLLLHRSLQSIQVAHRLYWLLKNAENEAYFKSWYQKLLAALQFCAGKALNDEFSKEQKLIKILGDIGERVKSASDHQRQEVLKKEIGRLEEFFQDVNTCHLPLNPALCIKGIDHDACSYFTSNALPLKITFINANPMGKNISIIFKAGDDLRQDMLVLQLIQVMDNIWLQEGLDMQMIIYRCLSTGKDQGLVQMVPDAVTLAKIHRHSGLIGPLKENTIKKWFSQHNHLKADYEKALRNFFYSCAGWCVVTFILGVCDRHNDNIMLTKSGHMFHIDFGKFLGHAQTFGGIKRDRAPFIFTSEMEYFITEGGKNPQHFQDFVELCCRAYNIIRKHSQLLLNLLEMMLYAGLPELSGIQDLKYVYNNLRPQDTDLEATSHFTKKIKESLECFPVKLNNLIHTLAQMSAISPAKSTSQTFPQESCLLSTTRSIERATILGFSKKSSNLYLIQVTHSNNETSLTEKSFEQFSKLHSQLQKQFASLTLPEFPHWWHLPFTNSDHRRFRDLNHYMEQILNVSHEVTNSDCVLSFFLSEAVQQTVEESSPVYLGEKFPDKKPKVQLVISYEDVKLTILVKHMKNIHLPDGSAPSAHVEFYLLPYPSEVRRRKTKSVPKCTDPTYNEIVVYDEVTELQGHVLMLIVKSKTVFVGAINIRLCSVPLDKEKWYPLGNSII
Assay [3] has as its target Insulin receptor-related protein (Homo sapiens) (UniProt P14616). Nature of the assay: Inhibition of wild-type human partial length INSRR (R950 to E1278 residues) expressed in Escherichia coli BL21 assessed as residual activity at 1000 nM after 30 mins by Kinomescan method relative to control.
Assay [4] has as its system Proto-oncogene tyrosine-protein kinase receptor Ret (Homo sapiens), P07949 [V804M]. Nature of the assay: Inhibition of human partial length RET V804M mutant (E713 to D1014 residues) expressed in Escherichia coli BL21 assessed as residual activity at 1000 nM after 30 mins by Kinomescan method relative to control. In a few lines: (§1)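 Single-point screen at a fixed 1 µM, run within a 456-kinase DiscoveRx KINOMEscan panel. Each kinase's read-out is Percent Control, i.e. signal relative to a control without compound. Hits were scored by a Percent Control < 35 cut-off, and an S(35) selectivity score was calculated across the non-mutant kinases.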

Assay [5] has as its system Receptor-type tyrosine-protein kinase FLT3 (Homo sapiens), P36888 [D835H]. Kind of assay: Inhibition of human partial length FLT3 D835H mutant (V592 to Y969 residues) expressed in Escherichia coli BL21 assessed as residual activity at 1000 nM after 30 mins by Kinomescan method relative to control. In a few lines:
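KINOMEscan binding panel of 456 kinases, with the test compound at a single concentration of 1 µM. Read-out is Percent Control.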

In assay [6] the target is Serine/threonine-protein kinase TAO2 (Homo sapiens) (UniProt Q9UL54). Nature of the assay: Inhibition of wild-type human partial length TAOK2 (M1 to A320 residues) expressed in HEK293 cells assessed as residual activity at 1000 nM after 30 mins by Kinomescan method relative to control. In kind it is cell-based.
Assay [7] has as its target Ephrin type-A receptor 3 (Homo sapiens) (UniProt P29320). Kind of assay: Inhibition of wild-type human partial length EPHA3 (D604 to K889 residues) expressed in Escherichia coli BL21 assessed as residual activity at 1000 nM after 30 mins by Kinomescan method relative to control.
Assay [8] has as its target Mitogen-activated protein kinase kinase kinase 20 (Homo sapiens) (UniProt Q9NYL2). Nature of the assay: Inhibition of wild-type human partial length ZAK (M1 to L331 residues) expressed in Escherichia coli BL21 assessed as residual activity at 1000 nM after 30 mins by Kinomescan method relative to control.
Assay [9] addresses Serine/threonine-protein kinase 38 (Homo sapiens) (UniProt Q15208). Nature of the assay: Inhibition of wild-type human partial length NDR1 (N33 to E449 residues) expressed in HEK293 cells assessed as residual activity at 1000 nM after 30 mins by Kinomescan method relative to control. In kind it is cell-based.
The target of assay [10] is Homeodomain-interacting protein kinase 1 (Homo sapiens) (UniProt Q86Z02). Nature of the assay: Inhibition of wild-type human partial length HIPK1 (M146 to I555 residues) expressed in HEK293 cells assessed as residual activity at 1000 nM after 30 mins by Kinomescan method relative to control. In kind it is cell-based.
Assay [11] concerns the target Ephrin type-A receptor 8 (Homo sapiens) (UniProt P29322). Nature of the assay: Inhibition of wild-type human partial length EPHA8 (Q608 to C920 residues) expressed in Escherichia coli BL21 assessed as residual activity at 1000 nM after 30 mins by Kinomescan method relative to control.
The target of assay [12] is Eukaryotic translation initiation factor 2-alpha kinase 1 (Homo sapiens) (UniProt Q9BQI3). Nature of the assay: Inhibition of wild-type human partial length EIF2AK1 (Q147 to E603 residues) expressed in HEK293 cells assessed as residual activity at 1000 nM after 30 mins by Kinomescan method relative to control. In kind it is cell-based.
Eukaryotic translation initiation factor 2-alpha kinase 1 (Homo sapiens), sequence (Q9BQI3 whole entry, the tested form may be a part): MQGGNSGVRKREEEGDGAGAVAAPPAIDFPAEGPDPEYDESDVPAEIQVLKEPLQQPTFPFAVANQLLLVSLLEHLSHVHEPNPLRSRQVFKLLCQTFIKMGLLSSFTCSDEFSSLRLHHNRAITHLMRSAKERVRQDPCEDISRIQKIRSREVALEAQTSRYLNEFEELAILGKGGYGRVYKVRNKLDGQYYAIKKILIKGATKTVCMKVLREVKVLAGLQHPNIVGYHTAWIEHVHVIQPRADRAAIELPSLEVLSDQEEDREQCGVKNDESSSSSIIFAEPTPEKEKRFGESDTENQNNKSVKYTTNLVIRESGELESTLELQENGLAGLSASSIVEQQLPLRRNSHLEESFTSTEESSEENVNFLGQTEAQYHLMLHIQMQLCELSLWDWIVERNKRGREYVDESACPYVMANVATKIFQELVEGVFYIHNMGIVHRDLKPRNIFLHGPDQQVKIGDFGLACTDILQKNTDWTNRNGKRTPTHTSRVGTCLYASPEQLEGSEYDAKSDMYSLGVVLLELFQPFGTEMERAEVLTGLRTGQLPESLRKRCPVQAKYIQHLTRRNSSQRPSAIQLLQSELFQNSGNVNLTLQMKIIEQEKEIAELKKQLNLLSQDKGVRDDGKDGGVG
Assay [13] has as its target Muscle, skeletal receptor tyrosine-protein kinase (Homo sapiens) (UniProt O15146). Kind of assay: Inhibition of wild-type human partial length MUSK (M553 to V869 residues) expressed in Escherichia coli BL21 assessed as residual activity at 1000 nM after 30 mins by Kinomescan method relative to control.
In assay [14] the target is Mitogen-activated protein kinase kinase kinase 13 (Homo sapiens) (UniProt O43283). Kind of assay: Inhibition of wild-type human full length LZK (M1 to W966 residues) expressed in HEK293 cells assessed as residual activity at 1000 nM after 30 mins by Kinomescan method relative to control. It is filed as cell-based. In a few lines:
(§2)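 Single-concentration screen at 1 µM across a 456-kinase KINOMEscan panel. The read-out is Percent Control for each kinase.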

Assay [15] deals with Cyclin-dependent kinase 14 (Homo sapiens) (UniProt O94921). Nature of the assay: Inhibition of wild-type human full length PFTK1 (M1 to H451 residues) expressed in Escherichia coli BL21 assessed as residual activity at 1000 nM after 30 mins by Kinomescan method relative to control. In a few lines: as §2
Cyclin-dependent kinase 14 (Homo sapiens), sequence (O94921 whole entry, the tested form may be a part): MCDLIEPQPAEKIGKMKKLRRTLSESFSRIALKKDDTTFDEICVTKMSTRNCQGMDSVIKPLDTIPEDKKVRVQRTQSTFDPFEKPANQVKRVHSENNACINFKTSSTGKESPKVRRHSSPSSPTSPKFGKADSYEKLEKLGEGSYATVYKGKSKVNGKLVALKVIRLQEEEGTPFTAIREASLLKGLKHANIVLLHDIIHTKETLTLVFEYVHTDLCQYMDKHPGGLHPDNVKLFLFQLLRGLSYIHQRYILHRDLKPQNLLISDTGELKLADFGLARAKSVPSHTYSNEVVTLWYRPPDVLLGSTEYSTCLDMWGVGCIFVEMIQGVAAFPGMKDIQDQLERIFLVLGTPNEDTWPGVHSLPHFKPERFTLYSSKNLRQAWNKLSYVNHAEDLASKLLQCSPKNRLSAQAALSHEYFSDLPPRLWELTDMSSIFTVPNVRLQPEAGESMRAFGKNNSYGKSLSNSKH
The target in assay [16] is Dual specificity tyrosine-phosphorylation-regulated kinase 1A (Homo sapiens) (UniProt Q13627). Nature of the assay: Inhibition of wild-type human partial length DYRK1A (H129 to S509 residues) expressed in HEK293 cells assessed as residual activity at 1000 nM after 30 mins by Kinomescan method relative to control. In kind it is cell-based.
Assay [17] has as its target MAP/microtubule affinity-regulating kinase 4 (Homo sapiens) (UniProt Q96L34). Kind of assay: Inhibition of wild-type human partial length MARK4 (K29 to G340 residues) expressed in Escherichia coli BL21 assessed as residual activity at 1000 nM after 30 mins by Kinomescan method relative to control.
The target of assay [18] is Non-receptor tyrosine-protein kinase TYK2 (Homo sapiens) (UniProt P29597). Kind of assay: Inhibition of wild-type human partial length TYK2 JH2 pseudokinase domain (G556 to D888 residues) expressed in HEK293 cells assessed as residual activity at 1000 nM after 30 mins by Kinomescan method relative to control. It is filed as cell-based.
Assay [19] addresses Cyclin-dependent kinase 4 (Homo sapiens) (UniProt P11802). Nature of the assay: Inhibition of wild-type human full length CDK4 (M1 to E303 residues) expressed in HEK293 cells assessed as residual activity at 1000 nM after 30 mins by Kinomescan method relative to control. In kind it is cell-based. In a few lines:
as §1

Assay [20] addresses Serine/threonine-protein kinase tousled-like 2 (Homo sapiens) (UniProt Q86UE8). Nature of the assay: Inhibition of wild-type human partial length TLK2 (E424 to N749 residues) expressed in Escherichia coli BL21 assessed as residual activity at 1000 nM after 30 mins by Kinomescan method relative to control.
Assay [21] has as its target NT-3 growth factor receptor (Homo sapiens) (UniProt Q16288). Kind of assay: Inhibition of wild-type human partial length TRKC (Q531 to G825 residues) expressed in HEK293 cells assessed as residual activity at 1000 nM after 30 mins by Kinomescan method relative to control. It is filed as cell-based.

Each structure is given as a SMILES string.

Muscle, skeletal receptor tyrosine-protein kinase (Homo sapiens), sequence (O15146 whole entry, the tested form may be a part): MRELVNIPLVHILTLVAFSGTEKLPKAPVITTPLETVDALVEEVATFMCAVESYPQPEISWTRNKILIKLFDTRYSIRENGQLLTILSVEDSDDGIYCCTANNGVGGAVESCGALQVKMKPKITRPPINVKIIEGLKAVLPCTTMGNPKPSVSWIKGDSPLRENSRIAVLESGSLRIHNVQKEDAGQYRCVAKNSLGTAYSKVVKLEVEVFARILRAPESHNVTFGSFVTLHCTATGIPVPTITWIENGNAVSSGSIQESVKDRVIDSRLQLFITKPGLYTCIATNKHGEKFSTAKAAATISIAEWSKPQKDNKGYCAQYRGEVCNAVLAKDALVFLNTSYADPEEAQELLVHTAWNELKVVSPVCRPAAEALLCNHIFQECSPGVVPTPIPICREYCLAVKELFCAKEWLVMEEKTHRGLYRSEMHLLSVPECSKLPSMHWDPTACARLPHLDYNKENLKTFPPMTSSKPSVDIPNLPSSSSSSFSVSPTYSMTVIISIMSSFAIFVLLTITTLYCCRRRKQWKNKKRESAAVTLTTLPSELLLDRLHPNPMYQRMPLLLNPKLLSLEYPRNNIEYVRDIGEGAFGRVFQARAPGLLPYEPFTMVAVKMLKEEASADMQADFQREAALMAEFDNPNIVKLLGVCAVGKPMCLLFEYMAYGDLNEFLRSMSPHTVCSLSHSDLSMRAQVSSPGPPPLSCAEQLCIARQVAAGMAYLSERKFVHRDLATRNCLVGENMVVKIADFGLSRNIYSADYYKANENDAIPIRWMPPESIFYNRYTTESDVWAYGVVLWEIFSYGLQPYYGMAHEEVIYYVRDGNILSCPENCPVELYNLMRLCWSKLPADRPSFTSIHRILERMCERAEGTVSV
Ephrin type-A receptor 3 (Homo sapiens), sequence (P29320 whole entry, the tested form may be a part): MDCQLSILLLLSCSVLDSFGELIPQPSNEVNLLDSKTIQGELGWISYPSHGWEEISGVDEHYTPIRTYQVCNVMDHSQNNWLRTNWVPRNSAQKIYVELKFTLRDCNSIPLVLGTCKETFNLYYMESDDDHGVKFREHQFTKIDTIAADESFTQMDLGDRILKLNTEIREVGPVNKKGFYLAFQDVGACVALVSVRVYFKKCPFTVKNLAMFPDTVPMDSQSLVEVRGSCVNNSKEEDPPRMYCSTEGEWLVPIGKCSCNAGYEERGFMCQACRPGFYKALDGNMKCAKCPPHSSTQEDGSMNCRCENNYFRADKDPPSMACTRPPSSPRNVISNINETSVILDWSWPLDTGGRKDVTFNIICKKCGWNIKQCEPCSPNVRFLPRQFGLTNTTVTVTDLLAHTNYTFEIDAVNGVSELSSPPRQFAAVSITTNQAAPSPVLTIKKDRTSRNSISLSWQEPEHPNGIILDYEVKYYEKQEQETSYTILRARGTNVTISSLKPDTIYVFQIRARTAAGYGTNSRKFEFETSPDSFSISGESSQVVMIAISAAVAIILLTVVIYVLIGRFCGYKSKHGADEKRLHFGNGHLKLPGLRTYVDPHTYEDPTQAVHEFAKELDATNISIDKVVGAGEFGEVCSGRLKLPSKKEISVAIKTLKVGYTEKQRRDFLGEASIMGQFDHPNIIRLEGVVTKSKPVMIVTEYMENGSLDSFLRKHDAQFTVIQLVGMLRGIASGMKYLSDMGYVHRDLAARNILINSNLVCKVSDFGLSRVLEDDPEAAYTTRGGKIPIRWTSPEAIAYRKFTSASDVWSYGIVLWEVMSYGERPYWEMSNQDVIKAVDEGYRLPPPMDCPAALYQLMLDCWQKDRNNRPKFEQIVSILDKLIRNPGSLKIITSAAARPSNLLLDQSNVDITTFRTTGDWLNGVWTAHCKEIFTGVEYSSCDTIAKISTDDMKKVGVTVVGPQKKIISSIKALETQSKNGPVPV
Cyclin-dependent kinase 4 (Homo sapiens), sequence (P11802 whole entry, the tested form may be a part): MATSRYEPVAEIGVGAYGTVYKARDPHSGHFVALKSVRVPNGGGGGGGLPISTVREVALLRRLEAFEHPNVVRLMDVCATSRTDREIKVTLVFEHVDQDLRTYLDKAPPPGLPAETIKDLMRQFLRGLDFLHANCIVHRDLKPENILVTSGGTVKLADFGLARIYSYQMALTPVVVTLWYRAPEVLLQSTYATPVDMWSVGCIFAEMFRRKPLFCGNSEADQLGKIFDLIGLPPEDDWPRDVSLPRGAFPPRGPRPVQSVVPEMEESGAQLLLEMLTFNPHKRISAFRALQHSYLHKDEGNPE

With `COc1cc(OC)c(Cl)c(N2Cc3cnc(Nc4ccc(F)cc4)nc3N(C3CCN(C(=O)/C=C/CN(C)C)CC3)C2=O)c1Cl`, the Activity in assay [1] worked out at 83%; in assay [2], 95%; in [3], 52%; in [4], 52%; in assay [5], 100%; in assay [6] it was 6.2%. Moreover, the Activity stood at 100% in assay [7]; 98% in [8]; 100% in [9]; 100% in assay [10]; 100% in assay [11]; 100% in [12]. The Activity in [13] is 94%; in [14], 100%; in assay [15], 92%; in assay [16], 98%; in assay [17], 87%; in [18], 95%. Moreover, the Activity stood at 100% in assay [19], 96% in assay [20] and 100% in assay [21].
